A selection: hits, their analogues and other compounds. The true share with any hit is near 6.7%.
PREPL inhibitor – inhibits the human prolyl oligopeptidase-like enzyme. Q4J6C6. recombinant PREPL, fluorescence polarization activity-based probe. inhibition, % at 5.96 µM. 320,000 tested, 0.68% active. AID 2751; in the data active = inhibition above about 43%;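 also: 0% = enzyme with DMSO and 100% = wells lacking enzyme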
Target sequence (Q4J6C6 whole entry, looked up): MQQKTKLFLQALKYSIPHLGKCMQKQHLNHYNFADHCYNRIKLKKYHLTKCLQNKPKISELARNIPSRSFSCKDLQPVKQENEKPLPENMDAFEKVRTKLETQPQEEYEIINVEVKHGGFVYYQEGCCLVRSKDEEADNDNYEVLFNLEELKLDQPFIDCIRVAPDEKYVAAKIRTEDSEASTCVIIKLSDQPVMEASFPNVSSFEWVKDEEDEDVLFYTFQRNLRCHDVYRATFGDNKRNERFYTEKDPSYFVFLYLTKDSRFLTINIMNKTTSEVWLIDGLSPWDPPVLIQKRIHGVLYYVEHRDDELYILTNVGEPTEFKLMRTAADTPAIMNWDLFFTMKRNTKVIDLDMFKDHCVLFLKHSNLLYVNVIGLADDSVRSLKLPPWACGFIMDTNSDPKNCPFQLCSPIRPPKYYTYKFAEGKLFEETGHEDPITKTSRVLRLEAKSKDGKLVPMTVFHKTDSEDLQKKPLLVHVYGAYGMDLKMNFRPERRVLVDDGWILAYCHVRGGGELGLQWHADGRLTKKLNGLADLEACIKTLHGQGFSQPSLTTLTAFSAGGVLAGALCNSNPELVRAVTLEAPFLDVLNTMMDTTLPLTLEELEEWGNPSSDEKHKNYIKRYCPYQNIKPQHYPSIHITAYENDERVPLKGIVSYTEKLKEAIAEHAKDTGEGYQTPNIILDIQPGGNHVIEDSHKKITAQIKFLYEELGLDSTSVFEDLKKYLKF
T cruzi repl – T. cruzi replication inhibition | T. cruzi beta-gal in NIH3T3, luminescence, 90 h | inhibition, % (test concentration not listed) | 300,000 tested, 1.4% active | AID 1885;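 active = mean inhibition across valid replicates above about 55%, limit read from the data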;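 also: signal also drops with host cell toxicity which is not excluded here; 0% = plate median of DMSO wells and 100% = zero luminescence signal; higher percent means less beta-gal luminescence so fewer parasites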
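System: Mouse NIH/3T3 fibroblasts infected with β-gal-expressing T. cruzi Tulahuen C4 | Quantity: NIH/3T3 cells, 5,000 per well | Reagent: 5000 reporter trypomastigotes per well | Dosing: Compound pinned at 50 nL/well, DMSO | Schedule: 3 h host attachment, then at least 90 h co-culture | Detection: GalScreen luminescence, 60 min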
CSC inhib – blocks cancer stem cells. cancer stem cell-like cells viability, luminescence. inhibition, % at 7.5 µM. 300,000 tested, 1.1% active; in the data active = inhibition above about 75%; tested in HMLE shEcad cells
GRIN3A LBD mod – modulators (binders) of human NR3A ligand-binding domain; NR3A LBD differential scanning fluorimetry, Tm shift; 0% = protein alone, 100% = glycine-bound protein; AID 1259313; Tm shift relative to glycine control, % at 25 µM; 340,000 tested, 2.5% active;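 active = melting temperature shift of at least 10% of the positive control shift, at one fixed dose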
Beta apoptosis – blocks beta cell apoptosis. INS-1E cytokine-induced death, ATP luminescence, 48 h; percent of positive-control rescue, neutral wells zero. protection from apoptosis, % (concentration not given with the values). 300,000 tested, 0.8% active. AID 435005;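 active = Every replicate reaches about 75%, or at least half do and their mean reaches it too, limit read from the data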;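 also: 0% = cytokine-treated negative control wells and 100% = positive control rescue; higher means more ATP so stronger rescue from cytokine killing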
CHOP inhibitor – blocks CHOP induction under ER stress; CHO-K1 CHOP-promoter luciferase, tunicamycin-induced, 15-18 h; 220,000 tested, 3.8% active; inhibition, % at 10 µM; AID 2732;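 active = compounds that reduced the stress-induced luciferase reporter signal by more than about 70% of percent inhibition, limit read from the data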;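 also: 0% = tunicamycin plus vehicle and 100% = wells without tunicamycin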
* marks the source's active call; other numbers are inactive results.

Cc1[nH]n(-c2ccccc2)c(=O)c1/C=N/Nc1nncc(-c2ccccc2)n1 was read as PREPL inhibitor 6, T cruzi repl 70*, CSC inhib 110*, GRIN3A LBD mod -23, Beta apoptosis 91* and CHOP inhibitor 77*.
`CCOc1ccc(NC(=O)CSc2nc(C3CC3)nc3ccccc23)cc1` gave PREPL inhibitor 4, T cruzi repl 10, GRIN3A LBD mod -2, Beta apoptosis 2 and CHOP inhibitor 96*.
Screening CN(C)CCNC(=O)c1c(NC(=O)c2ccccc2)sc2c1CCCC2 returned PREPL inhibitor 22, T cruzi repl 46, CSC inhib 6 and GRIN3A LBD mod -3.
For Cc1cccc(-c2cc(C(=O)NCc3ccccn3)c3ccccc3n2)c1 the results were PREPL inhibitor -4, T cruzi repl 6, CSC inhib -1, GRIN3A LBD mod 16*, Beta apoptosis 7 and CHOP inhibitor 11.
COc1ccc(NC(=O)CC2C(=O)N(c3cccc(OC)c3)C(=O)N2CCC(C)C)cc1 (centres undefined) was read as PREPL inhibitor 14, T cruzi repl -11, CSC inhib -5, GRIN3A LBD mod 11*, Beta apoptosis 4 and CHOP inhibitor 22.
Screening CC(Cc1ccccc1)N/C=C1/CC(=O)NC1=O (centres undefined) returned PREPL inhibitor -4, T cruzi repl -6, CSC inhib -10, GRIN3A LBD mod 14*, Beta apoptosis -5 and CHOP inhibitor 4.
Screening O=C(Nc1ccccc1)N1CC=C(c2ccccc2)CC1 returned PREPL inhibitor -9, T cruzi repl 36, CSC inhib 2, Beta apoptosis 2 and CHOP inhibitor 35.
`O=C(NCc1cccnc1)NC1(C(F)(F)F)Oc2ccc(Cl)cc2O1` (centres undefined) gave PREPL inhibitor -3, T cruzi repl -11, CSC inhib 52, GRIN3A LBD mod -2 and Beta apoptosis 2.
CC(CCc1ccccc1)N1CCN(Cc2ccccc2)CC1 (centres undefined) was read as PREPL inhibitor -5, T cruzi repl 58*, CSC inhib -5, GRIN3A LBD mod -1, Beta apoptosis 2 and CHOP inhibitor 13.
Cc1ccc(N2CC(C(=O)N3CCN(Cc4ccc5c(c4)OCO5)CC3)CC2=O)cc1 (centres undefined) was read as PREPL inhibitor 14, T cruzi repl 9, CSC inhib -1, GRIN3A LBD mod 0 and Beta apoptosis 1.
Cc1cnc(C(=O)Nc2cc(F)ccc2C)cn1 was read as PREPL inhibitor -7, T cruzi repl -6, CSC inhib 5, GRIN3A LBD mod 5, Beta apoptosis 2 and CHOP inhibitor -10.
Screening CCCCOC(=O)Nc1nnc(-c2ccccc2OC)s1 returned PREPL inhibitor -4, T cruzi repl 12, CSC inhib -10, GRIN3A LBD mod 2, Beta apoptosis -1 and CHOP inhibitor 83*.
Screening COc1ccc(OC)c2c1C(=O)C(Cl)=C(Cl)C2=O returned PREPL inhibitor 2, T cruzi repl 11, CSC inhib 96*, GRIN3A LBD mod -23, Beta apoptosis 114* and CHOP inhibitor 106*.
`Cc1ccc2nc(N(CCCN(C)C)C(=O)c3sc4ccccc4c3Cl)sc2c1` gave PREPL inhibitor -35, T cruzi repl 10, GRIN3A LBD mod -2, Beta apoptosis -4 and CHOP inhibitor 80*.
`CC(=O)c1cccc(NC(=O)NNC(=O)CCC(=O)Nc2ccc(C)c(C)c2)c1` gave PREPL inhibitor -3, T cruzi repl -3, CSC inhib -25, GRIN3A LBD mod 2, Beta apoptosis -3 and CHOP inhibitor 6.
Screening Cc1ccc(C(=O)N(CCCN(C)C)c2nc3ccc(Cl)cc3s2)cc1C returned PREPL inhibitor -24, T cruzi repl 70*, CSC inhib 7, GRIN3A LBD mod 1, Beta apoptosis -2 and CHOP inhibitor 28.
Screening O=C(c1ccc(Nc2cccc(C(F)(F)F)c2)nc1)N1CCCC1 returned PREPL inhibitor 25, T cruzi repl 12, CSC inhib 16, GRIN3A LBD mod -2, Beta apoptosis -1 and CHOP inhibitor 11.
For O=C(NCc1nc2ccccc2[nH]1)C1=C[C@H](C2CCCCC2)C[C@H](OCc2ccc(CO)cc2)O1 the results were PREPL inhibitor -18, T cruzi repl 38, CSC inhib 21, GRIN3A LBD mod -2, Beta apoptosis 3 and CHOP inhibitor 29.

Compound activity from PubChem.
